Rows were chosen to be rich in hits. Some 8.9% of all compounds tested hit in one or more screens of this group.
Dynein transport: inhibitors of GR-EGFP nuclear translocation, primary screen, dynein cargo transport inhibitor project, imaging, high-content, 3617.4 mouse cells; AID 1381, 2008; z-score, hits read low; 220,000 tested, 0.47% active; test concentration mostly 20 µM; stimulated with dexamethasone, 1 µM; stronger effect = lower value;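 active means plate z-score of nuclear minus cytoplasmic receptor signal below a set negative limit, without overly bright fluorescence or cell loss, cut at about -3.5 in these data, passing the limit was not always enough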;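 further: z-score of nuclear minus cytoplasmic ring GR-EGFP intensity difference per well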
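Buffer or medium: tet-free medium with charcoal-stripped serum / Also added: dexamethasone agonist, 1.0 µM final, for 30 min / Timing: induction 48 h, compound 1 h, agonist 30 min / Measured by: high-content fluorescence imaging after fixation / Read-out: nuclear-to-cytoplasmic GR-EGFP distribution per well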
MT stabilize HCS: microtubule stabilizers in HeLa cells, primary screen, imaging, high-content imaging; % tubulin-high responders, % at 10 µM; 200,000 tested, 0.83% active; HeLa tubulin immunostaining HCS, 24 h; share of cells brighter than vehicle mean+2SD;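 active means plate Z-score above 3 for both tubulin-high and condensed-nucleus cell shares, with cell loss under 80%, at 10 µM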;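 further: anti alpha tubulin signal scored within the nucleus-defined area of each cell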
L major viab: Leishmania major promastigote growth inhibition, primary screen | Leishmania major promastigotes, resazurin fluorescence viability | inhibition, % at 10 µM | AID 1063, 2008 | 200,000 tested, 9% active; in the data active means inhibition above about 50%;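 further: promastigotes grown with compound for 44 hours at 28 °C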
b-catenin transl: modulators of beta-catenin nuclear translocation, primary screen, imaging, HeLa cells, immunofluorescence, high-content; nuclear translocation activity, % at 5 µM; 190,000 tested, 0.3% active; AID 1665, 2009;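 active means nuclear translocation activity above 50% at 5 µM, with a well cell count of 50 or more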;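 further: per-cell ratio of nuclear to cytoplasmic median beta-catenin stain intensity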
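Signal – beta-catenin immunofluorescence imaging with DAPI · Test system – human HeLa cell line · Dosing – 5 µM primary single dose, 0.1% DMSO, 0.02–20 µM confirmation series · Measure – % activation, nuclear-to-cytoplasmic median beta-catenin signal ratio per cell · Incubation – 24 h compound exposure at 37°C, 5% CO2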
HSV augment: enhancers of HSV replication in host cells, fold increase, host cell viability; maximum fold increase; HSV replication augmentation in cells; 220,000 tested, 0.005% active; in the data active means maximum fold increase above about 1.5; tested in PC3 cells
Numbers stand for hits; . = inactive; ? = inconclusive; / = not tested or not shown.

SMILES | Dynein transport | MT stabilize HCS | L major viab | b-catenin transl | HSV augment
CCCOc1ccc(Cl)cc1CNc1ccccc1 | . | . | . | . | .
S=C(NC1CCCCC1)N1CCN(C2CCCCC2)CC1 | . | . | 91.2 | . | .
O=C(c1ccco1)N1CCN(C(c2cccs2)c2nnnn2C2CCCCC2)CC1 (centres undefined) | . | . | 60 | . | .
CN(C)c1ccc(C(=O)Nc2nc3c(s2)CCCC3)cc1 | . | . | 98.3 | . | .
CCOc1ccc(OCCN2CCCCC2)cc1 | . | . | . | . | /
CCOc1ccccc1N(C(=O)c1ccccc1Cl)C1=NC(C)(C)CS1 | . | . | . | . | .
CCOC(=O)C(/C(C)=N/NC(=O)c1ccccc1[N+](=O)[O-])C(C)C (centres undefined) | . | . | . | . | .
COc1ccc(-c2cc(-c3ccc(OC)c(OC)c3)n[nH]2)c(O)c1 | . | . | 99 | / | .
COc1cc(C2NC(=O)CS2)cc(OC)c1OC (centres undefined) | . | . | 86 | . | .
Fc1ccc(Nc2nc(N/N=C/c3ccco3)nc(N3CCCCC3)n2)cc1 | . | . | 83 | . | .
Cn1c(C(=O)NCc2cccnc2)cc2sc(Cl)cc21 | . | . | 81 | . | .
Cc1cc2oc(C(=O)NCc3ccc(S(N)(=O)=O)cc3)c(C)c2cc1C | . | . | . | . | .
CN(C)CCCNC(=O)c1ccccn1 | . | . | . | / | .
Nc1cc(-c2ccc(Br)cc2)nn1Cc1ccccc1 | . | . | 78 | . | .
CCCn1c(NC(=S)Nc2ccccc2)nc2ccccc21 | . | . | . | . | .
OCCC1CN(Cc2cccnc2)CCN1CCc1ccccc1 (centres undefined) | . | . | . | . | .
Clc1cccc(-c2cc3nc4c(c(NCc5ccco5)n3n2)CCCC4)c1 | . | . | 53 | . | .
COCCNc1nc2nonc2nc1N1CCC(N(C)C)C1 (centres undefined) | . | . | . | . | .
O=C1N/C(=C\c2ccc(O)cc2)C(O)=C1C=NCc1ccccc1 | . | . | . | . | .
Cc1ccc2c(c1)nnn2C1CCN(S(=O)(=O)c2ccc(C(=O)N3CC(C)CC(C)C3)cc2)CC1 (centres undefined) | . | 20 | . | . | .
CCOC(=O)/C(=C\c1ccc([N+](=O)[O-])o1)NC(=O)c1ccccc1 | . | . | 99 | / | .
CC(C)CCN1CCN(Cc2cccs2)CC1CCO (centres undefined) | . | . | . | . | .
CCc1ccc(NC(=O)CSc2nc3ccccc3c(=O)n2CCCC(=O)NCCCN2CCOCC2)cc1 | . | . | . | . | .
CCOC(=O)N1CCN(CC(O)c2ccc3cc[nH]c3c2)CC1 (centres undefined) | . | . | 70.2 | / | .
O=Nc1ccc(O)c2ncccc12 | . | / | / | . | .
SMILES | Dynein transport | MT stabilize HCS | L major viab | b-catenin transl | HSV augment
CCCCOC(=O)CSc1nc2ccccc2o1 | . | / | / | . | .
COc1ccc(C2c3ccc(O)cc3Oc3ncn(Cc4ccco4)c(=N)c32)cc1OC (centres undefined) | . | / | / | . | ?
Cc1ccc(Nc2nnc(C(C)(C)C)c(=O)n2N)cc1 | . | . | . | . | .
CC1CCC(C(C)C)C(OCC(O)CN2CCN(Cc3ccccc3)CC2)C1 (centres undefined) | . | . | 93.0 | . | .
COc1ccc(-c2[nH]n(-c3ccc([N+](=O)[O-])cc3)c(=O)c2C=NCc2ccncc2)cc1 | . | . | 99 | . | .
O=C(NCCN1C(=O)S/C(=C\c2ccc(OC(F)F)cc2)C1=O)c1cnccn1 | . | 34 | . | 68 | .
COc1ccccc1N(C)S(=O)(=O)c1ccc(C(=O)OCC(=O)NCC(F)(F)F)cc1 | . | . | . | . | .
Cc1ccc(OCC(=O)Nc2ccc3c(c2)OC(F)(F)O3)c([N+](=O)[O-])n1 | . | . | . | . | .
Cc1ccc2oc(-c3cccc(NC(=O)Cc4cccs4)c3)nc2c1 | . | . | . | / | .
O=C(NCCCN1CCOCC1)c1ccc(-c2ccc(Cl)cc2)o1 | . | . | . | . | .
CCCc1cc(-c2[nH]ncc2-c2ccc3c(c2)OCCCO3)c(O)cc1OC | . | 47.0 | . | . | .
CCN(CC)c1ccc(/C=N/NC(=O)c2c[nH]c3ccccc23)cc1 | . | . | . | / | .
O/N=C/c1ccc(-c2cc(Cl)ccc2Cl)o1 | . | . | 67.0 | . | .
CCCN1C(=O)/C(=C/c2ccc(N3CCOCC3)cc2)NC1=S | . | . | . | . | 1.6
Cc1oc2c(CN3CCCC3)c(O)ccc2c(=O)c1Oc1ccccc1Br | . | . | . | . | .
COc1ccc(CC2(CO)CCN(Cc3cnn(-c4ccc(F)cc4)c3)CC2)cc1 | . | . | 84.1 | . | .
CCCNC(=O)COC(=O)/C=C/c1cccc(F)c1 | . | . | . | . | .
CCN1C(=O)/C(=C/C=C2\N(CC)c3cc(S(=O)(=O)N(C)C)ccc3N2c2ccccc2)SC1=S | . | / | / | . | /
O=C(O)c1cccc(-c2ccc(/C=N/NC(=O)C3COc4ccccc4O3)o2)c1 (centres undefined) | . | . | . | . | .
COc1cccc(OC)c1OCCCN1CCOCC1 | . | . | . | / | .
O=C(NNC(=O)c1cccnc1)NC1CCCCC1 | . | . | . | . | .
CCCOc1cc(N(CC)CC)ccc1/C=C(/C#N)c1nc2ccc(C)cc2[nH]1 | . | . | 66 | . | /
CN(Cc1ccccc1)C(=O)CCC(=O)N(C)Cc1ccccc1 | . | . | . | . | .
Cc1ccc(N2NC(=O)/C(=C/c3ccc(-c4ccc(Cl)c(C(=O)O)c4)o3)C2=O)cc1 | . | . | . | . | .
Cc1nn(-c2ccccc2)c(C)c1/C=N/NC(=O)c1cc(C2CC2)[nH]n1 | . | . | . | . | .
CCC(Oc1ccccc1)C(=O)Nc1ccsc1C(=O)OC (centres undefined) | . | . | 74 | . | .
Cc1nn(-c2ccccc2)c(C)c1/C=N/NC(=O)c1cc(C23CC4CC(CC(C4)C2)C3)[nH]n1 | . | . | 91.0 | . | .
O=C(N/N=C/c1ccco1)c1ccccc1OCc1ccccc1Cl | . | . | 69.1 | . | .
CCn1ccnc1CN1CCC(CO)(CCOc2ccccc2)CC1 | . | . | . | . | .
O=C(NC(=S)Nc1ccc(CN2CCOCC2)cc1)c1ccc(-c2ccc(Cl)cc2)o1 | . | / | / | . | .

High-throughput results (PubChem BioAssay)
